According to ChEMBL document CHEMBL4406895, “Discovery of amide-bridged pyrrolo[2,3-d]pyrimidines as tumor targeted classical antifolates with selective uptake by folate receptor α and inhibition of de novo purine nucleotide biosynthesis” (Bioorg Med Chem, 2019):
The source made the active and inactive calls. The rule behind the calls is not given here.

system: not listed separately; test: Antiproliferative activity in Chinese hamster R2 cells deficient in RFC, PCFT, and FRalpha assessed as reduction in cell growth after 96 hrs by Cell-Titer Blue assay; assay type: cell-based; conditions: Cricetulus griseus, R2, 96 h
Procedure, shortened: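 CHO sublines were transfected lines kept with 1 mg/ml G418 (R2 is the transporter-null parent). Cells were exposed to 0–1000 nM drug for 96 h at 37 °C, 5% CO2, in folate-free RPMI with 10% dFBS and 25 nM leucovorin. CellTiter-Blue fluorescence read at ex 560/em 590 nm. IC50 is 50% loss of growth from dose–response curves, mean ± SE of 3–10 experiments.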

Structure (SMILES) | IC50 [nM]
CN(Cc1cc2c(=O)[nH]c(N)nc2[nH]1)C(=O)c1cccc(C(=O)N[C@@H](CCC(=O)O)C(=O)O)c1 | > 1000
CN(Cc1cc2c(=O)[nH]c(N)nc2[nH]1)S(=O)(=O)c1ccc(C(=O)N[C@@H](CCC(=O)O)C(=O)O)cc1 | > 1000
CN(Cc1cc2c(=O)[nH]c(N)nc2[nH]1)C(=O)c1csc(C(=O)N[C@@H](CCC(=O)O)C(=O)O)c1 | > 1000
CN(Cc1cc2c(=O)[nH]c(N)nc2[nH]1)C(=O)c1ccc(C(=O)N[C@@H](CCC(=O)O)C(=O)O)cc1 | > 1000
CN(Cc1cc2c(=O)[nH]c(N)nc2[nH]1)C(=O)c1ccc(C(=O)N[C@@H](CCC(=O)O)C(=O)O)s1 | > 1000
CN(Cc1cc2c(=O)[nH]c(N)nc2[nH]1)C(=O)c1cc(C(=O)N[C@@H](CCC(=O)O)C(=O)O)cs1 | > 1000

system: not listed separately; test: Binding affinity to human FRalpha/RFC/PCFT expressed in KB cells assessed as antiproliferative activity measured as reduction in cell growth after 96 hrs by Cell-Titer Blue assay; assay type: cell-based; conditions: not given
Procedure, shortened: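 RT16 cells were precultured 72 h in folate-free RPMI with 10% dFBS; KB cells were maintained in folate-free RPMI with 10% FBS. Drug at 0–1000 nM for 96 h at 37 °C, 5% CO2, with 2 nM leucovorin. Parallel wells had 200 nM folic acid to block FR uptake. CellTiter-Blue fluorescence (ex 560/em 590 nm). IC50 from dose–response, mean ± SE of 3–10 experiments.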

Structure (SMILES) | IC50 [nM]
CN(Cc1cc2c(=O)[nH]c(N)nc2[nH]1)C(=O)c1cccc(C(=O)N[C@@H](CCC(=O)O)C(=O)O)c1 | 6.36
CN(Cc1cc2c(=O)[nH]c(N)nc2[nH]1)S(=O)(=O)c1ccc(C(=O)N[C@@H](CCC(=O)O)C(=O)O)cc1 | 669
CN(Cc1cc2c(=O)[nH]c(N)nc2[nH]1)C(=O)c1csc(C(=O)N[C@@H](CCC(=O)O)C(=O)O)c1 | > 1000
CN(Cc1cc2c(=O)[nH]c(N)nc2[nH]1)C(=O)c1ccc(C(=O)N[C@@H](CCC(=O)O)C(=O)O)cc1 | 1.4
CN(Cc1cc2c(=O)[nH]c(N)nc2[nH]1)C(=O)c1ccc(C(=O)N[C@@H](CCC(=O)O)C(=O)O)s1 | 4.23
CN(Cc1cc2c(=O)[nH]c(N)nc2[nH]1)C(=O)c1cc(C(=O)N[C@@H](CCC(=O)O)C(=O)O)cs1 | 69.8

system: KB; test: Antiproliferative activity against human KB cells at 0.1 to 10000 nM after 96 hrs in presence of 60 uM adenosine by Cell-Titer blue assay; assay type: functional, cell-based; conditions: not given
Procedure, shortened: (§1)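 KB cells grown in folate-, nucleoside- and glycine-free RPMI 1640 with 10% dialyzed FBS, L-glutamine, antibiotics and 2 nM leucovorin across a drug concentration range. Protectants: thymidine 10 μM, glycine 130 μM, adenosine 60 μM or AICA 320 μM. Parallel incubations had no additions. Viable cells read by CellTiter-Blue fluorescence. At least triplicate experiments.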

Structure (SMILES) | Activity
Nc1nc2[nH]c(CCCc3ccc(C(=O)N[C@@H](CCC(=O)O)C(=O)O)cc3)cc2c(=O)[nH]1 | inactive
CN(Cc1cc2c(=O)[nH]c(N)nc2[nH]1)C(=O)c1ccc(C(=O)N[C@@H](CCC(=O)O)C(=O)O)cc1 | inactive
CN(Cc1cc2c(=O)[nH]c(N)nc2[nH]1)C(=O)c1ccc(C(=O)N[C@@H](CCC(=O)O)C(=O)O)s1 | inactive
Nc1nc2[nH]c(CCCc3ccc(C(=O)N[C@@H](CCC(=O)O)C(=O)O)s3)cc2c(=O)[nH]1 | inactive

system: KB; test: Antiproliferative activity against human KB cells at 0.1 to 10000 nM after 96 hrs in presence of 10 uM thymidine by Cell-Titer blue assay; assay type: functional, cell-based; conditions: not given; procedure, shortened: as §1

Structure (SMILES) | Activity
Nc1nc2[nH]c(CCCc3ccc(C(=O)N[C@@H](CCC(=O)O)C(=O)O)cc3)cc2c(=O)[nH]1 | Active
CN(Cc1cc2c(=O)[nH]c(N)nc2[nH]1)C(=O)c1ccc(C(=O)N[C@@H](CCC(=O)O)C(=O)O)cc1 | Active
CN(Cc1cc2c(=O)[nH]c(N)nc2[nH]1)C(=O)c1ccc(C(=O)N[C@@H](CCC(=O)O)C(=O)O)s1 | Active
Nc1nc2[nH]c(CCCc3ccc(C(=O)N[C@@H](CCC(=O)O)C(=O)O)s3)cc2c(=O)[nH]1 | Active

system: KB; test: Antiproliferative activity against human KB cells at 0.1 to 10000 nM after 96 hrs in presence of 130 uM glycine by Cell-Titer blue assay; assay type: functional, cell-based; conditions: not given; procedure, shortened: as §1

Structure (SMILES) | Activity
Nc1nc2[nH]c(CCCc3ccc(C(=O)N[C@@H](CCC(=O)O)C(=O)O)cc3)cc2c(=O)[nH]1 | Active
CN(Cc1cc2c(=O)[nH]c(N)nc2[nH]1)C(=O)c1ccc(C(=O)N[C@@H](CCC(=O)O)C(=O)O)cc1 | Active
CN(Cc1cc2c(=O)[nH]c(N)nc2[nH]1)C(=O)c1ccc(C(=O)N[C@@H](CCC(=O)O)C(=O)O)s1 | Active
Nc1nc2[nH]c(CCCc3ccc(C(=O)N[C@@H](CCC(=O)O)C(=O)O)s3)cc2c(=O)[nH]1 | Active

target: T1, Trifunctional purine biosynthetic protein adenosine-3 (Homo sapiens) (UniProt P22102); test: Inhibition of GAFTase in human KB cells assessed as inhibition of [14C(U)glycine incorporation into [14C]formyl GAR preincubated for 30 mins followed by [14C](U)glycine addition and measured after 16 hrs; assay type: cell-based; conditions: not given
T1 sequence (whole entry): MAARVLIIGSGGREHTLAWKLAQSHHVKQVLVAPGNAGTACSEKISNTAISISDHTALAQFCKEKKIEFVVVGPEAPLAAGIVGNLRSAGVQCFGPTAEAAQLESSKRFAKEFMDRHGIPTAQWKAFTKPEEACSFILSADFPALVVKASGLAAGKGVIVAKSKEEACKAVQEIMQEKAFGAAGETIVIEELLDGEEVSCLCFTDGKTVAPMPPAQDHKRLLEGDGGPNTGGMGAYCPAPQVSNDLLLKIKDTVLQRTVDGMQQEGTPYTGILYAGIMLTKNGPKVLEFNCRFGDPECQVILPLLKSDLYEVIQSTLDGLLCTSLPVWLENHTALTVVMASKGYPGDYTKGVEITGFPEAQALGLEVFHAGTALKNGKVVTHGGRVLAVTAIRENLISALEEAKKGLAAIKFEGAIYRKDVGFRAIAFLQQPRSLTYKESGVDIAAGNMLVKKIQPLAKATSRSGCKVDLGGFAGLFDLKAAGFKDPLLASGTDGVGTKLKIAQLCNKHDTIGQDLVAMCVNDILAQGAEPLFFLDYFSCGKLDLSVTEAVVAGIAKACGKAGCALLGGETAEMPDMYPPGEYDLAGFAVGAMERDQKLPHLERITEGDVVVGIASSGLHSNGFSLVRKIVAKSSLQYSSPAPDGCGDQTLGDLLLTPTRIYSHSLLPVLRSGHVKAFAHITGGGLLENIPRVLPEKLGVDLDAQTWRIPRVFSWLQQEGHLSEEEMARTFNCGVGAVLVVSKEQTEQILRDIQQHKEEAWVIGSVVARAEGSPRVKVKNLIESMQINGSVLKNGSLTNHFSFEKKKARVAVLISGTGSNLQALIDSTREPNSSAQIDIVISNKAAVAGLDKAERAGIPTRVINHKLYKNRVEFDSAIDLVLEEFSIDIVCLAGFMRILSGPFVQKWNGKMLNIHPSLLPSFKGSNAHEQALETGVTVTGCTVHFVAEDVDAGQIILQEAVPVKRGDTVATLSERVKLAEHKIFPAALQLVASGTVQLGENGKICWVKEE
Procedure, shortened: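 KB cells adhered 24 h, then were washed and given drug (concentration range; DMSO controls) for 1 h in folate- and glutamine-depleted medium with 2 nM leucovorin. Azaserine 4 µM final was added for 30 min, then L-glutamine 2 mM and [14C(U)]glycine (0.1 mCi/L) for 16 h. TCA extracts yielded pmol [14C]formyl GAR/mg protein. IC50 relative to untreated controls, triplicates.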

Structure (SMILES) | inhibition
CN(Cc1cc2c(=O)[nH]c(N)nc2[nH]1)C(=O)c1ccc(C(=O)N[C@@H](CCC(=O)O)C(=O)O)cc1 | Active
CN(Cc1cc2c(=O)[nH]c(N)nc2[nH]1)C(=O)c1ccc(C(=O)N[C@@H](CCC(=O)O)C(=O)O)s1 | Active

system: KB; test: Antiproliferative activity against human KB cells up to 1 uM after 96 hrs in presence of 320 uM AICA by Cell-Titer blue assay; assay type: functional, cell-based; conditions: not given; procedure, shortened: as §1

Structure (SMILES) | Activity
Nc1nc2[nH]c(CCCc3ccc(C(=O)N[C@@H](CCC(=O)O)C(=O)O)cc3)cc2c(=O)[nH]1 | inactive
Nc1nc2[nH]c(CCCc3ccc(C(=O)N[C@@H](CCC(=O)O)C(=O)O)s3)cc2c(=O)[nH]1 | inactive
